Active and inactive are the calls of the source. The calls are words filed in the database; no cut-off is given here.

The text below walks through data of ChEMBL document CHEMBL4334446, “Evaluating the effects of fluorine on biological properties and metabolic stability of some antitubulin 3-substituted 7-phenyl-pyrroloquinolinones” (Eur J Med Chem, 2019).

In data set [1] the test system is HeLa. Put plainly: Induction of ROS generation in human HeLa cells at 100 nM incubated for 12 to 24 hrs by H2DCFDA staining based flow cytometric analysis. The class given is functional, cell-based. In a few lines:
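HeLa cells were treated 6, 12, 24 and 48 h, then stained with H2-DCFDA. ROS fluorescence was read by flow cytometry. Mean ± SEM of three independent experiments.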

Data set [2] deals with HeLa. Put plainly: Cell cycle arrest in human HeLa cells assessed as proportion of mitotic cells at 100 nM incubated for 24 hrs by PI staining based flow cytometry (reference value: 1.5%). Type of data set: functional. (In general: A flow cytometer gives signals particle by particle.)
The subject of data set [3] is HeLa. Put plainly: Induction of cell cycle arrest in human HeLa cells assessed as accumulation at M phase by measuring p-histone H3 level at 50 to 100 nM incubated for 24 hrs by PI staining based flow cytometric analysis. The class given is functional.
Data set [4] relates to A2058. The data set is described as follows: Induction of cell cycle arrest in human A2058 cells assessed as accumulation of cells at G2/M phase at 50 to 100 nM incubated for 24 hrs by PI staining based flow cytometric analysis. The class given is functional. In a few lines:
(§1)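 A375 and A2058 melanoma cells were treated 24 h. Cells were fixed in ice-cold 70% ethanol, then given lysis buffer with RNase A and 0.1% Triton X-100 and stained with PI. Phase distribution came from flow cytometric DNA histograms. Mean ± SEM of two independent experiments.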

Data set [5] deals with A2058. The data set is described as follows: Induction of cell cycle arrest in human A2058 cells assessed as reduction in cell population at G1 phase at 50 to 100 nM incubated for 24 hrs by PI staining based flow cytometric analysis. Type of data set: functional. In a few lines: as §1
The test system of data set [6] is HeLa. The data set is described as follows: Induction of apoptosis in human HeLa cells assessed as increase in H2AX expression at 50 to 100 nM incubated upto 48 hrs by western blot analysis. Type of data set: functional, cell-based. In a few lines:
(§2)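 HeLa cells were exposed for set times, including 24 and 48 h, then washed in cold PBS and lysed on ice for 30 min. Lysates were cleared at 15000 × g at 4 °C. 10 µg protein was run by SDS-PAGE and transferred to PVDF. Blots were probed 2 h at room temperature with primary antibodies, then peroxidase secondary antibodies, and detected by ECL. Membranes were reprobed for actin as loading control.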
A general note: A western blot detects proteins with antibodies after separation by electrophoresis.

The test system of data set [7] is HeLa. Put plainly: Increase in cyclin B1 protein expression level in human HeLa cells incubated for 24 to 48 hrs by western blot analysis. Type of data set: functional, cell-based. The method in brief:
as §2

Another data set relates to MDA-MB-231. Put plainly: Growth inhibition of human MDA-MB-231 cells incubated for 72 hrs by MTT assay. Type of data set: functional. The note with it: MDA-MB-231, 72 h.
Data set [8] relates to HeLa. Put plainly: Cell cycle arrest in human HeLa cells assessed as disappearance in cdc25c protein expression at 50 to 100 nM incubated for 48 hrs by western blot analysis. Type of data set: functional, cell-based. The method in brief:
as §2

The nature of data set [9]: Growth inhibition of human DND41 cells incubated for 72 hrs by MTT assay. Type of data set: functional. The note with it: DND41, 72 h. In a few lines: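 Leukemia lines were grown in RPMI-1640; the CEM^Vbl-100 medium also contained 100 ng/mL vinblastine. Cells were seeded at 8 × 10³ per well and left 18 h at 37 °C, 5% CO2. Medium was then replaced with fresh medium holding graded compound concentrations (DMSO stocks), in triplicate, for 72 h. Viability was read by MTT, and GI50 = concentration inhibiting proliferation 50%.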

Data set [10] is described as follows: Metabolic stability in human liver microsomes assessed as 7-phenyl-3H-pyrrolo[3,2-f]quinolin-9(6H)-one metabolite formation at 10 uM incubated for 60 mins in presence of NADPH by ESI-MS analysis. The note with it: 1 h. The class given is ADME, Microsome. In a few lines: (§3)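 Compound (10 µM) was incubated with pooled mixed-gender HLMs (0.5 mg protein/mL), 1 mM NADPH and 0.1 M KH2PO4 pH 7.4 for 60 min at 37 °C, aerobic. The reaction was started with microsomes and stopped with ice-cold acetonitrile; controls lacked NADPH. The supernatant went to C8 HPLC with fluorescence detection (ex 344, em 493 nm). Collected peaks were analyzed by ESI+ mass spectrometry.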
In general terms: Liver microsomes are a subcellular fraction often used to study metabolism.

Data set [11] in a line: Drug metabolism in human liver microsomes at 10 uM incubated for 60 mins in presence of NADPH by HPLC analysis. Particulars: 1 h. Type of data set: ADME, Microsome. The method in brief:
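Compound (10 µM) was incubated 0 or 60 min at 37 °C with pooled HLMs (1 mg/mL), with or without 1 mM NADPH, or in buffer only (0.1 M KH2PO4 pH 7.4). Reactions were stopped with ice-cold acetonitrile. Remaining parent was measured by HPLC-fluorescence relative to 0 min; mean ± SD, n = 3.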

Data set [12] is described as follows: Metabolic stability in human liver microsomes assessed as retention time of 7-phenyl-3H-pyrrolo[3,2-f]quinolin-9(6H)-one metabolite at 10 uM incubated for 60 mins in presence of NADPH by HPLC analysis. Type of data set: ADME, Microsome. Particulars: 1 h. The method in brief: as §3
Data set [13] is described as follows: Metabolic stability in human liver microsomes at 10 uM incubated for 60 mins in presence of NADPH by ESI-MS analysis. Type of data set: ADME, Microsome. Particulars: 1 h.
The nature of data set [14]: Metabolic stability in human liver microsomes at 10 uM incubated for 60 mins in absence of NADPH by HPLC analysis. The class given is ADME, Microsome. Particulars: 1 h. The method in brief: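 Compound at 10 μM final was incubated at 37 °C with pooled mixed-gender HLMs (1 mg/mL) in 0.1 M KH₂PO₄ pH 7.4, NADPH omitted, for 0 or 60 min. Reaction was started by adding microsomes after 3-min equilibration and stopped with ice-cold acetonitrile. Supernatant was analysed by HPLC-fluorescence. Percent remaining at 60 min is relative to 0 min; mean ± SD, n = 3.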

With `CCn1ccc2c3c(=O)cc(-c4ccccc4F)[nH]c3ccc21`, the result with HeLa [1], with HeLa [3], in the data set on A2058 [4], in the data set on A2058 [5] and with HeLa [6] was Active. Moreover, the Activity was 44% in the data set on HeLa [2] and “Dose-dependent effect” in the data set with HeLa [7]. For the same compound, the GI50 (usually the concentration at which growth is held to half of that of the control) in the data set on MDA-MB-231 came out at 164 nM; in [9], 0.26 nM. Further, the inhibition entry in the data set with HeLa [8] is “Active”.
With `CCn1ccc2c3c(=O)cc(-c4ccccc4)[nH]c3ccc21`, the Drug metabolism entry in data set [10], in [11] and in [13] was “Metabolite_Detected” in each case. Further, in data set [12], the Retention_time turned out to be 11.2 min. Besides, the Stability entry in [14] is on record as “Stable”.
